Test results as given in PMC7906539 (Medicinal chemistry research : an international journal for …, 2020).

What was measured:
[1] = test system: SH-SY5Y cells; assay: Cytotoxicity assay; format: cell-based; details: SH-SY5Y cells, 24 h incubation, CellTiter-Glo
Outline: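 SH-SY5Y cells seeded at 6000/well in 1:1 EMEM/F12 with 10% FBS. Exposure 24 h at 37 °C, then CellTiter-Glo luminescence read. Percent cytotoxicity normalized to DMSO controls.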

[2] = molecular target: His-mHtt and GST-CaM (CaM–mHtt interaction) (Homo sapiens, UniProt P0DP23+P42858); assay: CaM/mHtt AlphaScreen binding assay; details: for IC50: read-out: AlphaScreen CaM–mHtt, IC50, triplicate
Chain of His-mHtt and GST-CaM (CaM–mHtt interaction) (P42858 whole entry, one chain of several): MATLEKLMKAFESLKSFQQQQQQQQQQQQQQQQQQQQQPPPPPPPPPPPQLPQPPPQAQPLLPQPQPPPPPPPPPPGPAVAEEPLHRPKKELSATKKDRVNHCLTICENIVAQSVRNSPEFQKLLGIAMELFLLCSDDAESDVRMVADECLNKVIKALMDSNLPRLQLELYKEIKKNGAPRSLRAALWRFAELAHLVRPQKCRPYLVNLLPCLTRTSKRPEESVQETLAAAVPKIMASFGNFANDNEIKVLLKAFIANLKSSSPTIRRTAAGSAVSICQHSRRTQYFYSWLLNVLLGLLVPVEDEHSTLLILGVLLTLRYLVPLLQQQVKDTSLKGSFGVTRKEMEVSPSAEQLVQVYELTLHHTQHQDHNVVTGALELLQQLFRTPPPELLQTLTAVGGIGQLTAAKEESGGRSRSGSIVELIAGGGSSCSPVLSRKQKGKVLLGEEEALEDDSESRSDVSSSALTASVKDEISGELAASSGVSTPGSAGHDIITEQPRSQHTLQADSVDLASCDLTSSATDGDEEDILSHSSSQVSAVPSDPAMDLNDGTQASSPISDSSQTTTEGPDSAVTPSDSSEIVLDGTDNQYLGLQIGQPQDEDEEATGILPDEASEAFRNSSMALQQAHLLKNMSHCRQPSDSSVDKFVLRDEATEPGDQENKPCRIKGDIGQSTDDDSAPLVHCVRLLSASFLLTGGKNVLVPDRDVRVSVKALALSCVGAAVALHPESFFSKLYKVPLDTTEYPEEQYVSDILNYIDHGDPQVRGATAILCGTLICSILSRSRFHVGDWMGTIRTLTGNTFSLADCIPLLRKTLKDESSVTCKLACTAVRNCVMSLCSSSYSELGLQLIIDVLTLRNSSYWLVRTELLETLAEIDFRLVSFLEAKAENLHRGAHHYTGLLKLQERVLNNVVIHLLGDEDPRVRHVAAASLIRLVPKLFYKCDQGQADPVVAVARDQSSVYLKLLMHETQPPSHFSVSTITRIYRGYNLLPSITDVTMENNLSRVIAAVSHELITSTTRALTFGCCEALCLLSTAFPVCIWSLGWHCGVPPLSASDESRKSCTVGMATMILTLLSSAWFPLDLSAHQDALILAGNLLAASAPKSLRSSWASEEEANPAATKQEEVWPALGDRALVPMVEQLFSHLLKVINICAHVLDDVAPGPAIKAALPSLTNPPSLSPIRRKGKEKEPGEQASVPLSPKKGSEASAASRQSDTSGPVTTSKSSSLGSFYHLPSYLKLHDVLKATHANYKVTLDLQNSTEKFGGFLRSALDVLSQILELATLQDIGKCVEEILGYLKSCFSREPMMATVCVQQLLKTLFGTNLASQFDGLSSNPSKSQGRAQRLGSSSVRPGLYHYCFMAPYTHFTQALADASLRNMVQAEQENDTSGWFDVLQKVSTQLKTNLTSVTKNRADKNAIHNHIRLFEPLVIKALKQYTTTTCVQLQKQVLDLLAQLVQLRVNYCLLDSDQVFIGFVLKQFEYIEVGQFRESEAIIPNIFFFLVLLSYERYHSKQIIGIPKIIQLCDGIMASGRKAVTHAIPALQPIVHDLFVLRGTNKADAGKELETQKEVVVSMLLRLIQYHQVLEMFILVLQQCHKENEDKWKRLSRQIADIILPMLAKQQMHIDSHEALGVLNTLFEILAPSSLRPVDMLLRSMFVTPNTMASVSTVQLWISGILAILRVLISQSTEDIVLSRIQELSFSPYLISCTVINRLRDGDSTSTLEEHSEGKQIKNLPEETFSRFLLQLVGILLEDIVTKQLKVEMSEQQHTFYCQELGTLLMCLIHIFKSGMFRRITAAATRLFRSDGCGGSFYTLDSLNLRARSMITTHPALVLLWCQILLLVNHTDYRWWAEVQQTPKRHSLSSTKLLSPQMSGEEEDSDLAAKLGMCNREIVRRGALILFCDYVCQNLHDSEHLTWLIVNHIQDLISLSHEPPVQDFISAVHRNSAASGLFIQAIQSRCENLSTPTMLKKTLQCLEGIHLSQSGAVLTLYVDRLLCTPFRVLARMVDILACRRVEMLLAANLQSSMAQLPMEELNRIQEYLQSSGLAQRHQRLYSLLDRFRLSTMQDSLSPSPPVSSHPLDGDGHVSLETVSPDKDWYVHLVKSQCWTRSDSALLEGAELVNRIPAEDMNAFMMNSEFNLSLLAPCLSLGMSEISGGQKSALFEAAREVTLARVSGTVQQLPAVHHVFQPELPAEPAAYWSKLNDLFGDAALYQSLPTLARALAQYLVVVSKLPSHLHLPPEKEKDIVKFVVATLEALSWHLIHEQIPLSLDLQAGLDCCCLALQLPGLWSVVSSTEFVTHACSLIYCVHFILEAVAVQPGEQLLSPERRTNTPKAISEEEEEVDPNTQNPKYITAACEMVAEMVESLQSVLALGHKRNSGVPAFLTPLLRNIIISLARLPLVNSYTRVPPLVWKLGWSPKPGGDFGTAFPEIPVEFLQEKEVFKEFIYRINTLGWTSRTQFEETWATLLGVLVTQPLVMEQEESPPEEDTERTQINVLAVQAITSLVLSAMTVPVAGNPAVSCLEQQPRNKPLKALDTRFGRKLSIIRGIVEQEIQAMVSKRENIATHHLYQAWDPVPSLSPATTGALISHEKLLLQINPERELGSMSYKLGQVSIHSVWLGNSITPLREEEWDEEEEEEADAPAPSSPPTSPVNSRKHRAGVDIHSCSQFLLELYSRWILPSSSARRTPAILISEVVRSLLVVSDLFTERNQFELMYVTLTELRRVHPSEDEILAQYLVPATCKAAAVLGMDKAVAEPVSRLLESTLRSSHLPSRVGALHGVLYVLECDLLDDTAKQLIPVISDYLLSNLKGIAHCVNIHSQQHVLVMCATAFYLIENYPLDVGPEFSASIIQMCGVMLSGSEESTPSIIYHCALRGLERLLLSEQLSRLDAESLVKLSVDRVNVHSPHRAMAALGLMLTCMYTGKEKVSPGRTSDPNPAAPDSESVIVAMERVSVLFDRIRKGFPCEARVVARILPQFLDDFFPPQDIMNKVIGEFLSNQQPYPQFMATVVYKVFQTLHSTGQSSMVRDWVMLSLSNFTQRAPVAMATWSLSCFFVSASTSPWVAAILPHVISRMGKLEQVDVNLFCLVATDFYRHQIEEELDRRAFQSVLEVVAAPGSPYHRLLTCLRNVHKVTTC
Outline: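 His-mHtt (10 nM) preincubated 30 min with test compound, then GST-CaM (10 nM) added for 60 min at room temperature. Ni-chelate acceptor (10 μg/mL) and glutathione donor beads (15 μg/mL) are added for 2 h, then Alpha counts are read. Final 300–0.002 μM, triplicate; % inhibition normalized to DMSO controls.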

Compound	Cytotoxicity (SH-SY5Y cells, 24 h) [1]	IC50 [2]	Disruption of mHtt-CaM PPI (in words) [2]
C=C1CCN([C@H](CC(C)C)C(=O)NCc2ccc(C)cc2)S(=O)(=O)c2ccccc21 [Compound 10e, (R)-4-Methyl-N-(4-methylbenzyl)-2-(5-methylene-1,1-dioxido-4,5-dihydrobenzo[f][1,2]thiazepin-2(3H)-yl) pentanamide]	64 ± 2.5 µM	15.1 µM	–
Cc1ccc(CNC(=O)[C@H](CC(C)C)N2CCC(=O)c3ccccc3S2(=O)=O)cc1 [Compound 11e, (S)-2-(1,1-Dioxido-5-oxo-4,5-dihydrobenzo[f][1,2]thiazepin-2(3H)-yl)-4-methyl-N-(4-methylbenzyl)pentanamide]	43.4 µM	24.5 µM	–
C=C1CCN([C@@H](CC(C)C)C(=O)NCc2ccccc2)S(=O)(=O)c2ccccc21 [Compound 9b]	>300 µM	12.4 µM	–
CC(C)C[C@@H](C(=O)NCc1ccc(Cl)cc1)N1CCC(=O)c2ccccc2S1(=O)=O [Compound 11c, (S)-N-(4-Chlorobenzyl)-2-(1,1-dioxido-5-oxo-4,5-dihydrobenzo[f][1,2]thiazepin-2(3H)-yl)-4-methylpentanamide]	41.4 µM	11.2 µM	–
CC(C)C[C@@H](C(=O)NCc1ccc(Cl)c(Cl)c1)N1CCC(=O)c2ccccc2S1(=O)=O [Compound 11a, (S) -N-(3,4-Dichlorobenzyl)-2-(1,1-dioxido-5-oxo-4,5-dihydrobenzo[f][1,2]thiazepin-2(3H)-yl)-4-methylpentanamide]	39.8 µM	2.14 µM	–
C=C1CCN([C@H](CC(C)C)C(=O)NCC2CCCCC2)S(=O)(=O)c2ccccc21 [Compound 10g, (R)-N-(Cyclohexylmethyl)-4-methyl-2-(5-methylene-1,1-dioxido-4,5-dihydrobenzo[f][1,2]thiazepin-2(3H)-yl) pentanamide]	99 ± 4 µM	12.2 µM	–
C=C1CCN([C@@H](CC(C)C)C(=O)NCc2ccc(OC)cc2)S(=O)(=O)c2ccccc21 [Compound 9f, (S)-N-(4-Methoxybenzyl)-4-methyl-2-(5-methylene-1,1-dioxido-4,5-dihydrobenzo[f][1,2]thiazepin-2(3H)-yl) pentanamide]	>300 µM	> 300 µM	lost all mHtt-CaM disruption activity
C=C1CCN([C@H](CC(C)C)C(=O)NCc2ccc(Cl)c(Cl)c2)S(=O)(=O)c2ccccc21 [Compound 10a, (R)-N-(3,4-Dichlorobenzyl)-4-methyl-2-(5-methylene-1,1-dioxido-4,5-dihydrobenzo[f][1,2]thiazepin-2(3H)-yl) pentanamide]	>300 µM	0.98 µM	–
CC(C)C[C@@H](C(=O)NCc1ccc(Cl)c(C(F)(F)F)c1)N1CCC(=O)c2ccccc2S1(=O)=O [Compound 11d, (S)-N-(4-Chloro-3-(trifluoromethyl)benzyl)-2-(1,1-dioxido-5-oxo-4,5-dihydrobenzo[f][1,2]thiazepin-2(3H)-yl)-4-methylpentanamide]	44.2 µM	2.03 µM	–
CC(C)C[C@@H](C(=O)NCc1ccccc1)N1CCC(=O)c2ccccc2S1(=O)=O [Compound 11b, (S)-N-Benzyl-2-(1,1-dioxido-5-oxo-4,5-dihydrobenzo[f][1,2]thiazepin-2(3H)-yl)-4-methylpentanamide]	43.8 µM	14.6 µM	–
CC(C)C[C@@H](C(=O)NCCc1ccc(Cl)c(Cl)c1)N1CCC(=O)c2ccccc2S1(=O)=O [Compound 11h, (S)-N-(3,4-Dichlorophenethyl)-2-(1,1-dioxido-5-oxo-4,5-dihydrobenzo[f][1,2]thiazepin-2(3H)-yl)-4-methylpentanamide]	32.3 µM	0.97 µM	–
